XiGFP reactiv – activators of inactive X chromosome reactivation, primary screen, imaging, XiGFP fibroblasts, GFP high-content imaging, set 2 | XiGFP mouse fibroblasts, % GFP-positive cells imaging, 3 d; cells co-treated with 5-aza-dC sensitizer; scaled so ellipticine positive control = 100% | actives 0.055% (n = 360,000) | AID 743238, 2013 | activation, % at 7.58 µM;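 active means mean normalized replicate activation at least 10% and every replicate at or above 10%; inconclusive means only one of the two criteria met; inactive means mean below 10% and not all replicates reach 10%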
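System: SV40-immortalized XiGFP fibroblast cells, line 68-5-11 / Incubation: 3-day compound exposure, then 15 min fixation at room temperature / Compound: single concentration per compound, delivered by pin transfer / Buffer or medium: DMEM plus 5-aza-dC sensitizer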
DENV2 CPE – inhibitors of DENV2 cytopathic effect, primary screen, cell-based, plate reader, single concentration. DENV2-infected cells, cytopathic effect rescue. CPE inhibition, % at 9.99 µM. actives 1.7% (n = 350,000). AID 651640, 2012; in the data active means CPE inhibition above about 20%, passing the limit was not always enough; inconclusive means no clear call, values can overlap the other calls; tested in BHK-21 cells
SIRT5 block – SIRT5 desuccinylase inhibitors, primary screen, biochemical, fluorescence imaging, single point, set 5. NAD-dependent protein deacylase sirtuin-5, mitochondrial (Homo sapiens), Q9NXA8. Purified SirT5, succinyl-peptide AMC, trypsin-coupled fluorescence. inhibition, % at 15 µM. actives 1.1% (n = 330,000); in the data active means inhibition above about 15%; inconclusive means no clear call, values can overlap the other calls
Target sequence (Q9NXA8 whole entry, looked up): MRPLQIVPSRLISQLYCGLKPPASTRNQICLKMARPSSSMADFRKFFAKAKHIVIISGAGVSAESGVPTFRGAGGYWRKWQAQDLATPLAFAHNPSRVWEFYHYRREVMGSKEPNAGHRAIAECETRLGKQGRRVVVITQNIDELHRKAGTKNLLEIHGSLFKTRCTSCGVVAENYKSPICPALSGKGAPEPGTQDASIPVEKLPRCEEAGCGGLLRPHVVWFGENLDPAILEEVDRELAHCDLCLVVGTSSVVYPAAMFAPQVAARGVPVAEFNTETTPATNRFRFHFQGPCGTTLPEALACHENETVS
FGF22 binding – binders of human FGF22 protein, primary screen, FGF22 synaptogenesis inhibitor project, biophysical, thermal shift, single point. activity (Tm shift, normalised), % at 9.99 µM. actives 1.5% (n = 340,000). Fibroblast growth factor 22 (Homo sapiens), Q9HCT0. recombinant FGF22 thermal shift, SYPRO orange fluorescence; percent of sucrose octasulfate shift, DMSO zero;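 active means mean Tm shift, scaled 0 neutral to 100 positive control, at about 1.3% or above, every replicate too, limit read from the data; inconclusive means no clear call, values can overlap the other calls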
Target sequence (Q9HCT0 whole entry, looked up): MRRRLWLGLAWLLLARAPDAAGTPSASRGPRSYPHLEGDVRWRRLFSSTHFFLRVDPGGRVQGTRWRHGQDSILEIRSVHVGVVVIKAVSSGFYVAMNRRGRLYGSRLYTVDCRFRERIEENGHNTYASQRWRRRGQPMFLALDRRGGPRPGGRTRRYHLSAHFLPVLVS
FN deposit inh – inhibitors of fibronectin matrix deposition, primary screen, AH1F cells, Alexa488-fibronectin fluorescence, plate reader | AID 743247, 2014 | AH1F fibroblasts, overnight | inhibition, % at 12.6 µM | actives 0.086% (n = 350,000);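 active means mean inhibition across replicates of 30% or more, regardless of how many single replicates reach that level; inconclusive means mean under 30% yet at least half of replicates reach 30%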
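Assay system: AH1F fibroblasts assembling fluorescent fibronectin matrix; Amount: 10000 AH1F cells per well; Buffer or medium: DMEM, 2% serum; Probe or stimulus: Alexa488-fibronectin, 24 nM final in well; Doses: single compound dose, delivered by pin transfer; Incubation: 1 h adhesion, overnight exposure; Measured by: fluorescence 485/525 nm; Read-out: fibronectin deposition inhibition.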
ARNT-TACC3 inh – disruptors of ARNT/TACC3 protein interaction, primary screen, biochemical, AlphaScreen, single concentration; Transforming acidic coiled-coil-containing protein 3 (Homo sapiens), Q9Y6A5; AlphaScreen His-ARNT PAS-B/GST-TACC3 binding, luminescence; TACC3 fragment carries E629A point mutation; inhibition, % at 9.99 µM; actives 0.66% (n = 390,000); AID 623870, 2012;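 active means mean inhibition of replicates at least 50% and at least half of replicates each reaching 50%; inconclusive means half or more replicates reach 50% but mean below 50%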
Numbers stand for hits; i = inactive; ? = inconclusive; nt = no result given; + = active, no number; ! = a repeat was not active. A selection: hits, their analogues and other compounds. The true share with any hit is near 3.8%.

SMILES | XiGFP reactiv | DENV2 CPE | SIRT5 block | FGF22 binding | FN deposit inh | ARNT-TACC3 inh
CCn1cc(C(=O)O)c(=O)c2cnc(N3CCN(C(=S)NC(=O)c4ccc(OC)cc4)CC3)nc21 | i | i | 29 | i | i | i
Cc1ccc2nc(NC(=O)Cc3cccs3)sc2c1 | nt | nt | nt | nt | i | i
Cc1ccccc1C(=O)NC(=S)Nc1ccc(Cc2ccncc2)cc1 | i | nt | nt | nt | i | i
CN(C)CCN1CCN(C2CN(Cc3cn(Cc4cccc(C(F)(F)F)c4)nn3)S(=O)(=O)C2)CC1 (configuration not stated) | i | i | i | i | i | nt
Cc1noc(C)c1NC(=O)Nc1ccc2c(c1)C(=O)N([C@@H](C)CO)C[C@H](C)[C@@H](CN(C)Cc1ccc3c(c1)OCO3)OCCCC[C@@H](C)O2 | i | i | nt | i | i | i
CCC(=O)N1C[C@H](C)[C@@H](OC)CN(C)C(=O)c2ccc(NC(=O)NC(C)C)cc2OC[C@@H]1C | i | i | i | i | i | nt
OCCN(CCO)c1ncnc2c1sc1nc(N3CCOCC3)c3c(c12)CCCC3 | nt | nt | nt | nt | 18 | i
CO[C@@H](CN(C)C(=O)c1ccc2c(c1)OCO2)[C@@H](C)CN([C@H](C)CO)S(=O)(=O)c1ccc(Cl)cc1 | i | i | i | i | i | i
NS(=O)(=O)c1ccc(-c2ccc(/C=C3\NC(=S)NC3=O)o2)cc1 | i | i | nt | i | i | 57.6
CCOC(=O)c1cc(C#N)c(SCC(=O)Nc2ccc(C(C)=O)cc2)[nH]c1=O | i | i | i | 1.4 | i | nt
NC(=O)CNC(=O)c1cccc(Cl)c1 | i | i | i | i | i | +
O=[N+]([O-])c1ccc2[nH]c(O)c(N=NC3CCS(=O)(=O)C3)c2c1 (configuration not stated) | i | i | 25 | i | i | i
Cc1noc(C)c1NC(=O)Nc1ccc2c(c1)C(=O)N([C@H](C)CO)C[C@H](C)[C@H](CN(C)S(=O)(=O)c1ccccc1)OCCCC[C@@H](C)O2 | i | i | i | nt | i | i
CC(C)(C)C1CCC(=O)N(CCOc2ccccc2)CC1 (configuration not stated) | i | 65.9 | i | i | i | i
CCC(=O)Nc1ccc2c(c1)OC[C@@H](C)N(Cc1ccccc1F)C[C@@H](C)[C@@H](OC)CN(C)C2=O | i | i | 29.8! | i | i | i
COc1ccc2ccccc2c1CNC(C)c1ccccc1 (configuration not stated) | i | 36 | i | i | i | i
COCC(=O)Nc1ccc2c(c1)C(=O)N(C)C[C@H](OC)[C@H](C)CN(C(=O)c1ccccn1)[C@@H](C)CO2 | i | 65.3 | i | i | i | i
CCC(C)(C)n1nnnc1C(c1cc2cc(C)ccc2[nH]c1=O)N1CCCc2ccccc21 (configuration not stated) | nt | i | 17 | i | nt | i
C[C@H](CO)N1C[C@H](C)[C@H](CN(C)C(=O)Nc2ccccc2)Oc2ccc(N(C)C)cc2C1=O | i | i | i | i | nt | i
C#CCOc1ccccc1CNc1ccccc1 | i | i | i | 43 | i | i
CCNC(=O)C[C@H]1CC[C@@H]2[C@@H](COc3ccc(NC(=O)c4ccc(F)cc4)cc3C(=O)N2C)O1 | i | ? | i | i | i | i
CC(C)COC(=O)N(C)C[C@H]1OCc2cn(nn2)CCCC(=O)N([C@H](C)CO)C[C@H]1C | i | i | i | i | i | i
O=C(CN(C(=O)c1csnn1)c1cccc(F)c1)NCc1ccc2c(c1)OCO2 | i | i | i | 42.9 | i | i
O=C(CN1CCOCC1)NCC[C@H]1CC[C@H](NC(=O)Nc2ccccc2)[C@H](CO)O1 | i | nt | i | i | i | i
COc1ccc(S(=O)(=O)Nc2ccc3c(c2)C(=O)N([C@@H](C)CO)C[C@H](C)[C@H](CN(C)C(=O)Nc2ccc4c(c2)OCO4)O3)cc1 | i | nt | nt | nt | i | nt
SMILES | XiGFP reactiv | DENV2 CPE | SIRT5 block | FGF22 binding | FN deposit inh | ARNT-TACC3 inh
Cc1noc(C)c1S(=O)(=O)Nc1cccc2c1O[C@H](CN(C)C(=O)NC(C)C)[C@H](C)CN([C@H](C)CO)C2=O | i | i | i | i | i | i
COc1ccc(NC(=O)Nc2ccc3c(c2)C(=O)N([C@H](C)CO)C[C@H](C)[C@@H](CN(C)C(=O)NC2CCCCC2)O3)cc1 | i | 39! | i | i | i | i
CCC(=O)N1CC[C@@H]2[C@H](CO)Nc3ccc(-c4ccccc4)cc3[C@@H]21 | i | nt | nt | nt | i | i
CCNC(=O)C[C@@H]1CC[C@@H]2[C@H](COc3ccc(NC(=O)c4ccc(F)c(F)c4)cc3C(=O)N2C)O1 | i | 90.1 | i | i | i | i
C[C@H]1CN([C@@H](C)CO)C(=O)c2cc(NC(=O)Cn3cnnn3)ccc2O[C@@H]1CN(C)S(=O)(=O)c1ccc(Cl)cc1 | i | i | i | i | nt | nt
CC(C)CN(C[C@H]1N[C@H](CO)[C@@H]1c1ccccc1)C(=O)C1CCCC1 | i | i | i | nt | i | nt
O=C(CN(C(=O)c1csnn1)c1ccccc1F)NCc1ccc2c(c1)OCO2 | i | i | i | i | i | i
O=C(C[C@@H]1CC[C@H]2[C@@H](COC[C@H](O)CN2C(=O)c2ccccc2F)O1)NCc1ccccc1 | i | 85.7 | i | i | i | i
C[C@H](CO)N1C[C@H](C)[C@@H](CN(C)CC2CC2)Oc2ccc(NS(=O)(=O)c3cn(C)cn3)cc2C1=O | i | 32.7 | nt | i | nt | nt
C/C=C/c1ccc2c(c1)O[C@H](CN(C)Cc1ccccc1F)[C@H](C)CN([C@H](C)CO)S2(=O)=O | i | i | 13 | i | nt | i
CO[C@@H]1CC[C@H]2CCOc3c(C#N)cccc3C(=O)N(C)C[C@@H](C)C(=O)N(C)C[C@@H]1O2 | i | i | i | i | i | i
COc1ccccc1NC(=S)NN1CCN(C)CC1 | i | i | i | i | i | i
COCC(=O)Nc1ccc2c(c1)C(=O)N(C)C[C@@H](OC)[C@@H](C)CN(C(=O)c1ccccn1)[C@H](C)CO2 | i | 23.3 | i | i | i | i
O=C(C[C@@H]1CC[C@@H](NC(=O)Nc2ccc(C(F)(F)F)cc2)[C@H](CO)O1)NCCN1CCCC1 | i | i | i | i | i | i
